From ChEMBL document CHEMBL4311937, “Repositioning Salirasib as a new antimalarial agent” (Medchemcomm, 2019)
Active and inactive are the calls of the source. The rule behind the calls is not given here.

Legend:
Plasmodium falciparum [1] = assay: Antimalarial activity against synchronized ring stage Plasmodium falciparum 3D7 transfected with nano-luciferase assessed as parasite growth inhibition at 200 uM after 72 hrs by Nano-Glo luciferase assay; assay type: functional, organism-based
Plasmodium falciparum [2] = assay: Antimalarial activity against synchronized ring stage Plasmodium falciparum 3D7 transfected with nano-luciferase assessed as parasite growth inhibition after 72 hrs by Nano-Glo luciferase assay; assay type: functional, organism-based; conditions: 3D7, 72 h
Method in brief: (§1)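 Assays started at 1% ring stage and 2% hematocrit, with serial RPMI dilutions from 20 mM ethanol stocks. Cultures were lysed with an equal volume of 0.02% saponin buffer containing Nano-Glo substrate, and luminescence was read for 30 s. IC50 was fitted by variable-slope nonlinear regression; 3 experiments ×3 technical replicates.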

[3] = Selectivity index, ratio of IC50 for African green monkey Vero cells to IC50 for synchronized ring stage Plasmodium falciparum 3D7 transfected with nano-luciferase; assay type: toxicity; conditions: read-out: Ratio IC50
Vero = assay: Cytotoxicity against African green monkey Vero cells after 72 hrs by MTT assay; assay type: cell-based; conditions: Chlorocebus sabaeus
Method in brief: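 Vero cells in DMEM with 10% FBS and penicillin/streptomycin, 37 °C, 5% CO₂, seeded at 3000 cells/well. Compounds came from 27 or 25 mM DMSO stocks diluted in medium, with matching DMSO controls. After 72 h, cells got 0.5 mg/mL MTT for 4 h at 37 °C; formazan was dissolved in DMSO and absorbance read at 562 nm.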

Erythrocyte [4] = assay: Hemolytic activity in erythrocytes (unknown origin) at 200 uM; assay type: ADME, cell-based
Erythrocyte [5] = assay: Hemolytic activity in erythrocytes (unknown origin) at 100 uM; assay type: ADME, cell-based
Plasmodium falciparum [6] = assay: Antimalarial activity against synchronized ring stage Plasmodium falciparum 3D7 transfected with nano-luciferase assessed as parasite growth inhibition after 48 hrs by Nano-Glo luciferase assay; assay type: functional, organism-based; conditions: 3D7, 48 h
Method in brief: as §1, with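 “nLuc-exporting transfected 3D7 rings were sorbitol-synchronized and cultured in RPMI-1640/0.5% Albumax I under 5% CO₂/5% O₂/90% N₂. Assays” for “Assays”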

Plasmodium falciparum [7] = assay: Antimalarial activity against synchronized ring stage Plasmodium falciparum 3D7 assessed as parasite growth inhibition measured after 24 to 96 hrs; assay type: functional, organism-based; conditions: in the assay text read “24 to 72 hrs” for “24 to 96 hrs”
Method in brief: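 Sorbitol-synchronized 3D7 rings grown in RPMI-1640 with 0.5% Albumax I under 5% CO₂/5% O₂/90% N₂. Started at 1% ring stage, 2% hematocrit, with serial dilutions in RPMI from 20 mM ethanol stocks, plus ethanol solvent controls. Followed up to 72 h. Growth was read by SYBR Green I lysis-buffer staining (485/520 nm) and confirmed by Giemsa smears. IC50 came from variable-slope nonlinear regression; 3 experiments ×3 technical replicates.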

For `CCCCCCCCCCn1cc(CSc2ccccc2C(=O)O)nn1`, the Activity (Plasmodium falciparum [1]) was “Active” and the IC50 (Plasmodium falciparum [2]) was > 200 µM.
For `O=C(O)c1ccccc1SCc1cn(Cc2ccc3ccccc3c2)nn1`, the selectivity ratio [3] was 6.95, the Activity (Plasmodium falciparum [1]) was “Active” and the IC50 (Plasmodium falciparum [2]) was 20.5 µM. For the same molecule, the IC50 (Vero) was 143 µM.
With `CC(C)=CCn1cc(CSc2ccccc2C(=O)O)nn1` the Activity (Plasmodium falciparum [1]) was “Active” and the IC50 (Plasmodium falciparum [2]) was > 200 µM.
With `CCOC(=O)Cn1cc(CSc2ccccc2C(=O)O)nn1` the Activity (Plasmodium falciparum [1]) was “Active” and the IC50 (Plasmodium falciparum [2]) was > 200 µM.
For `CC(C)=CCSc1ccccc1C(=O)O`, the Activity (Plasmodium falciparum [1]) was “Active” and the IC50 (Plasmodium falciparum [2]) was > 200 µM.
In the case of `CCCCCCCCn1cc(CSc2ccccc2C(=O)O)nn1`, the Activity (Plasmodium falciparum [1]) is reported as “Active” and the IC50 (Plasmodium falciparum [2]) is reported as > 200 µM.
With `C/C(=C\Cn1cc(CSc2ccccc2C(=O)O)nn1)CCCC(C)CCCC(C)CCCC(C)C` (centres undefined) the selectivity ratio [3] was 3.67, the Activity (Plasmodium falciparum [1]) was “Active” and the Activity (Erythrocyte [4]) was “Toxic”. For the same molecule, the IC50 (Plasmodium falciparum [2]) was 9.75 µM, the Activity (Erythrocyte [5]) was “Non-Toxic” and the IC50 (Vero) was 34 µM.
With `CCCCCCCCCCCCCCCCn1cc(CSc2ccccc2C(=O)O)nn1` the selectivity ratio [3] was 1.86, the Activity (Plasmodium falciparum [1]) was “Active” and the Activity (Erythrocyte [4]) was “Toxic”. The IC50 (Plasmodium falciparum [2]) was 14.4 µM, the Activity (Erythrocyte [5]) was “Non-Toxic” and the IC50 (Vero) was 27 µM.
With `CCCCCCCCSc1ccccc1C(=O)O` the Activity (Plasmodium falciparum [1]) was “Active” and the IC50 (Plasmodium falciparum [2]) was > 200 µM.
For `O=C(O)c1ccccc1SCc1cn(CCc2ccccc2)nn1`, the Activity (Plasmodium falciparum [1]) was “Active” and the IC50 (Plasmodium falciparum [2]) was > 200 µM.
In the case of `C/C(=C\CSc1ccccc1C(=O)O)CCCC(C)CCCC(C)CCCC(C)C` (centres undefined), the selectivity ratio [3] is reported as 3.87, the Activity (Plasmodium falciparum [1]) is reported as “Active” and the IC50 (Plasmodium falciparum [2]) is reported as 13.4 µM. It also gave an IC50 (Vero) of 52 µM.
In the case of `CCCCCCCCCCCCCn1cc(CSc2ccccc2C(=O)O)nn1`, the selectivity ratio [3] is reported as 2.99, the Activity (Plasmodium falciparum [1]) is reported as “Active” and the IC50 (Plasmodium falciparum [2]) is reported as 19.8 µM. It also gave an IC50 (Vero) of 59 µM.
In the case of `O=C(O)c1ccccc1SCc1cn(CCCc2ccccc2)nn1`, the Activity (Plasmodium falciparum [1]) is reported as “Active” and the IC50 (Plasmodium falciparum [2]) is reported as > 200 µM.
In the case of `O=C(O)c1ccccc1SCc1cn(C2CCCCC2)nn1`, the Activity (Plasmodium falciparum [1]) is reported as “Active” and the IC50 (Plasmodium falciparum [2]) is reported as > 200 µM.
In the case of `CC(C)=CCC/C(C)=C/Cn1cc(CSc2ccccc2C(=O)O)nn1`, the Activity (Plasmodium falciparum [1]) is reported as “Active” and the IC50 (Plasmodium falciparum [2]) is reported as > 200 µM.
With `O=C(O)c1ccccc1SC1CCCCC1` the Activity (Plasmodium falciparum [1]) was “Active” and the IC50 (Plasmodium falciparum [2]) was > 200 µM.
In the case of `O=C(O)c1ccccc1SCc1cn(C/C=C/c2ccccc2)nn1`, the selectivity ratio [3] is reported as > 3.06, the Activity (Plasmodium falciparum [1]) is reported as “Active” and the IC50 (Plasmodium falciparum [2]) is reported as 65.3 µM. For the same molecule, the IC50 (Vero) was > 200 µM.
For `CCCCCCCCCCSc1ccccc1C(=O)O`, the Activity (Plasmodium falciparum [1]) was “Active” and the IC50 (Plasmodium falciparum [2]) was > 200 µM.
For `CCOC(=O)CCn1cc(CSc2ccccc2C(=O)O)nn1`, the Activity (Plasmodium falciparum [1]) was “Active” and the IC50 (Plasmodium falciparum [2]) was > 200 µM.
With `O=C(O)c1ccccc1SC/C=C/c1ccccc1` the Activity (Plasmodium falciparum [1]) was “Active” and the IC50 (Plasmodium falciparum [2]) was > 200 µM.
`C[C@H]1[C@H](OC(=O)CCC(=O)O)O[C@@H]2O[C@@]3(C)CC[C@H]4[C@H](C)CC[C@@H]1[C@@]24OO3` [ARTESUNATE] gave an IC50 (Plasmodium falciparum [6]) of 0.00164 to 0.00174 µM.
For `CC(C)=CCC/C(C)=C/CSc1ccccc1C(=O)O`, the Activity (Plasmodium falciparum [1]) was “Active” and the IC50 (Plasmodium falciparum [2]) was > 200 µM.
For `C#CCSc1ccccc1C(=O)O`, the Activity (Plasmodium falciparum [1]) was “Active” and the IC50 (Plasmodium falciparum [2]) was > 200 µM.
In the case of `CCOC(=O)CCSc1ccccc1C(=O)O`, the Activity (Plasmodium falciparum [1]) is reported as “Active” and the IC50 (Plasmodium falciparum [2]) is reported as > 200 µM.
In the case of `O=C(O)c1ccccc1SCc1cn(Cc2ccccc2)nn1`, the Activity (Plasmodium falciparum [1]) is reported as “Active” and the IC50 (Plasmodium falciparum [2]) is reported as > 200 µM.
For `CC(C)=CCC/C(C)=C/CC/C(C)=C/Cn1cc(CSc2ccccc2C(=O)O)nn1`, the selectivity ratio [3] was > 7.7, the Activity (Plasmodium falciparum [1]) was “Active” and the IC50 (Plasmodium falciparum [2]) was 26 µM. The IC50 (Vero) was > 200 µM.
For `CC(C)=CCC/C(C)=C/CC/C(C)=C/CSc1ccccc1C(=O)O` [SALIRASIB], the selectivity ratio [3] was 10.3, the IC50 (Plasmodium falciparum [7]) was 14 µM and the Activity (Plasmodium falciparum [1]) was “Active”. For the same molecule, the IC50 (Plasmodium falciparum [2]) was 20.3 µM and the IC50 (Vero) was 210 µM.
